The values that follow come from ChEMBL document CHEMBL1126903.

Experiment [1] is described as follows: The pKa value was measured at N15 chemical shift changes due to protonation. A digest of the protocol: (§1)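 Chemical shift recorded at 4 °C across a pH series. Sample pH was read in an ice-water bath (0-4 °C) before and after each NMR run and the two readings averaged, with no correction for deuterium or temperature. The meter was calibrated at 20 °C. pKa came from fitting single- or double-ionization titration equations to shift versus pH, with error estimated at about 0.05 pH units.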

Experiment [2] in a line: The pKa value was measured at 31-P chemical shift changes due to protonation.
Experiment [3] can be described thus: The pKa value was measured at 17-O chemical shift changes due to protonation.
Experiment [4] is described as follows: The pKa value was measured at 15-N chemical shift changes due to protonation. A digest of the protocol:
as §1

Regarding `N[C@@H](Cc1c[nH]cn1)C(=O)O`, the pKa in experiment [1] was 6.2.
As to `CCOP(=O)(NP(=O)(OCC)OCC)OCC`, the values for the pKa in experiment [2] and in experiment [3] were 3.8 and 4.2, respectively.
Regarding `NP(N)(=O)O`, the pKa in experiment [2] and in experiment [4] was 5.4 in each case.
On to `NP(=O)(O)O`, for which the pKa was 3 in experiment [2] and 2.8 in experiment [4].
Consider `c1c[nH]cn1`, for which the pKa in experiment [1] was 7.
Turning to `Nc1ncnc2c1ncn2[C@@H]1O[C@H](COP(=O)(O)OP(=O)(O)OP(=O)(O)O)[C@@H](O)[C@H]1O`, the pKa in experiment [2] is 6.6.
Take `O=P(O)(O)NP(=O)(O)O`: the pKa turned out to be 10.3 in experiment [2] and 10.4 in experiment [3].
